Activity calls are given as the source filed them. No cut-off for these calls is given here.
Legend:
[1] = test system: Solanum lycopersicum; assay: Induction of necrotic symptoms in tomato leaves up to 2 mM by tomato seedling bioassay; format: functional, organism-based
Outline: (§1)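 Tomato seedlings were conditioned 24 h in water, which was then replaced with filter-sterilized (0.2 µm) test solutions at 2, 0.2, 0.1 or 0.01 mM. Phytotoxic symptoms and root growth inhibition were scored at 24, 48 and 72 h. Each assay was run twice on 10 replicate seedlings.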

[2] = test system: Solanum lycopersicum; assay: Inhibition of tomato seedling growth at 100 uM; format: functional; outline: as §1
[3] = test system: Endothelial cell; assay: Antiangiogenic activity in bovine endothelial cells assessed as inhibition of cell migration at 50 uM; format: functional, cell-based; details: Bos taurus
[4] = test system: Endothelial cell; assay: Antiangiogenic activity in bovine endothelial cells assessed as inhibition of cell migration at 12.5 uM; format: functional, cell-based; details: Bos taurus
[5] = Cytotoxicity against bovine endothelial cells at 50 uM; format: cell-based, Bos taurus; details: cattle, endothelial cell
[6] = Cytotoxicity against bovine endothelial cells at 12.5 uM; format: cell-based, Bos taurus; details: cattle, endothelial cell
[7] = test system: Solanum lycopersicum; assay: Inhibition of tomato seedling growth at 200 uM; format: functional, organism-based; outline: as §1
[8] = test system: Solanum lycopersicum; assay: Inhibition of tomato seedling growth at 10 uM; format: functional; parameters: scale not given: the % may be the effect or the level left; outline: as §1

Row | Compound | Activity [1] | Activity [2] | Activity [3] | Activity [4] | Activity [5] | Activity [6] | Activity [7] | Activity [8] [%]
1 | O=C(O)c1cc(O)c(C2OC(=O)c3c(O)cc(O)cc32)c(O)c1 (stereo not given) [CRYPHONECTRIC ACID] | inactive | Active | inactive | inactive | Non-toxic | Non-toxic | – | –
2 | COc1cc(O)c2c(=O)oc(CC(C)O)cc2c1 (stereo not given) [DIAPORTHIN] | inactive | 75% | – | – | – | – | Active | 50
